# Experimental data: ChEMBL document CHEMBL4184291, “Discovery of N-arylpyrroles as agonists of GPR120 for the treatment of type II diabetes” (Bioorg Med Chem Lett, 2018)
# How the values were obtained:
# Mus musculus [1] = experiment: Antiobesity activity in diet-induced obesity C57Bl6/J mouse model assessed as final insulin level in plasma at 10 mg/kg qd for 15 days measured on day 15 post 6 hrs fasting (reference value: 7304 +/- 2967 pg/ml); assay type: functional
# Mus musculus [2] = experiment: Antiobesity activity in diet-induced obesity C57Bl6/J mouse model assessed as final glucose level in plasma at 30 mg/kg qd for 15 days measured on day 15 post 6 hrs fasting (reference value: 184 +/- 30 mg/dL); assay type: functional
# [3] = Volume of distribution at steady state in mouse at 1.15 mg/kg, iv by LC-MS/MS analysis; assay type: ADME, organism-based; conditions: in vivo, read-out: Vdss
# Mus musculus [4] = experiment: Antidiabetic activity in diet-induced obese C57Bl/6 mouse model assessed as change in plasma glucose AUC at 0.3 mg/kg, po administered 30 mins prior to glucose challenge measured up to 90 mins post dose by OGTT; assay type: functional
# Outline: (§1)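 Diet-induced obese mice dosed orally at 0.1–3.0 mg/kg 30 min before an oral glucose load (time 0). Glucose followed from 30 min pre-glucose to 90 min post-glucose. Saxagliptin 1 mg/kg was the positive control.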
# Mus musculus [5] = experiment: Antidiabetic activity in diet-induced obese C57Bl/6 mouse model assessed as plasma glucose AUC at 10 mg/kg administered 30 mins prior to glucose challenge measured up to 90 mins post dose by ipGTT (reference value: 10113 mg/dL.min); assay type: functional, organism-based; parameters: time < 1.5 hr, dose 10 mg/kg
# Outline: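 Intraperitoneal glucose tolerance test with 10 mg/kg dosing, run in GPR120 knockout mice and in wild-type mice.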
# [6] = target: Free fatty acid receptor 1 (Mus musculus, UniProt Q76JU9); experiment: Agonist activity at mouse GPR40; assay type: functional
# [7] = AUClast in dog at 5 mg/kg, po by LC-MS/MS analysis; assay type: ADME, organism-based, Canis lupus familiaris; parameters: dose 5 mg/kg, route oral, time 0 - last; conditions: in vivo
# Mus musculus [8] = experiment: Antiobesity activity in diet-induced obesity C57Bl6/J mouse model assessed as final glucose level in plasma at 10 mg/kg qd for 15 days measured on day 15 post 6 hrs fasting (reference value: 184 +/- 30 mg/dL); assay type: functional
# Mus musculus [9] = experiment: Antidiabetic activity in diet-induced obese C57Bl/6 mouse model assessed as change in plasma glucose AUC at 0.1 mg/kg, po administered 30 mins prior to glucose challenge measured up to 90 mins post dose by OGTT; assay type: functional; outline: as §1
# [10] = Clearance in mouse at 1.15 mg/kg, iv by LC-MS/MS analysis; assay type: ADME, organism-based; conditions: in vivo
# [11] = Plasma concentration in mouse at 3 mg/kg; assay type: ADME, organism-based; conditions: in vivo
# Outline: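 Plasma exposure for a 3 mg/kg oral dose in mice was predicted from the mouse PK study, not measured directly. It was expressed as ng/mL and converted to µM.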
# [12] = Half life in dog at 5 mg/kg, po by LC-MS/MS analysis; assay type: ADME, organism-based, Canis lupus familiaris; conditions: in vivo
# Mus musculus [13] = experiment: Antiobesity activity in diet-induced obesity C57Bl6/J mouse model assessed as final insulin level in plasma at 10 mg/kg bid for 15 days measured on day 15 post 6 hrs fasting (reference value: 7304 +/- 2967 pg/ml); assay type: functional
# [14] = Half life in rat liver microsomes; assay type: ADME, microsome
# Rattus norvegicus = organism: Rattus norvegicus; experiment: Displacement of [35S]TBPS from rat GABA-gated chloride channel at 10 uM after 120 mins by scintillation counting method
# [15] = Volume of distribution at steady state in rat at 2 mg/kg, iv by LC-MS/MS analysis; assay type: ADME, organism-based; conditions: in vivo, read-out: Vdss
# [16] = Half life in mouse at 14.6 mg/kg, po by LC-MS/MS analysis; assay type: ADME, organism-based; conditions: in vivo
# [17] = Cmax in dog at 5 mg/kg, po by LC-MS/MS analysis; assay type: ADME, organism-based, Canis lupus familiaris; parameters: dose 5 mg/kg, route oral; conditions: in vivo
# [18] = Half life in mouse liver microsomes; assay type: ADME, microsome
# [19] = Oral bioavailability in rat at 10 mg/kg by LC-MS/MS analysis; assay type: ADME, organism-based; conditions: in vivo
# [20] = Half life in human liver microsomes; assay type: ADME, microsome
# [21] = target: 5-hydroxytryptamine receptor 2B (Homo sapiens) (UniProt P41595); experiment: Displacement of [125I](+/-)DOI from recombinant human 5-HT2B at 10 uM after 60 mins by scintillation counting method relative to control
# Cavia porcellus [22] = experiment: Cardiotoxicity in guinea pig assessed as effect on heart rate at 22.4 mg/kg; assay type: toxicity, organism-based; conditions: in vivo
# [23] = Half life in rat at 2 mg/kg, iv by LC-MS/MS analysis; assay type: ADME, organism-based; conditions: in vivo
# [24] = target: 5-hydroxytryptamine receptor 5A (Homo sapiens) (UniProt P47898); experiment: Displacement of […] from recombinant human 5-HT5A at 10 uM after 60 mins by scintillation counting method relative to control
# Homo sapiens = organism: Homo sapiens; experiment: Selectivity ratio of EC50 for human GPR40 to EC50 for recombinant human GPR120 expressed in HEK293 cells; assay type: cell-based
# Mus musculus [25] = experiment: Antidiabetic activity in diet-induced obese C57Bl/6 mouse model assessed as plasma concentration required to show reduction in glucose level at 3 mg/kg administered 30 mins prior to glucose challenge measured up to 90 mins post dose by OGTT; assay type: functional
# [26] = target: Sodium-dependent noradrenaline transporter (Homo sapiens) (UniProt P23975); experiment: Displacement of [3H]nisoxetine from recombinant human norepinephrine transporter at 10 uM after 120 mins by scintillation counting method relative to control
# Mus musculus [27] = organism: Mus musculus; experiment: Selectivity ratio of EC50 for mouse GPR40 to EC50 for recombinant mouse GPR120 expressed in HEK293 cells; assay type: cell-based
# Cytochrome P450 2D6 = Cytochrome P450 2D6 (Homo sapiens, UniProt P10635); experiment: Inhibition of CYP2D6 (unknown origin); assay type: ADME
# Cavia porcellus [28] = experiment: Cardiotoxicity in guinea pig assessed as effect on QTcB interval at 22.4 mg/kg; assay type: toxicity, organism-based; conditions: in vivo
# Mus musculus [29] = experiment: Antiobesity activity in diet-induced obesity C57Bl6/J mouse model assessed as basal insulin level in plasma at 10 mg/kg qd for 15 days measured on day 15 post 6 hrs fasting (reference value: 16959 +/- 4943 pg/ml); assay type: functional
# [30] = Cmax in guinea pig at 22.4 mg/kg; assay type: ADME, organism-based, Cavia porcellus; parameters: dose 22.4 mg/kg; conditions: in vivo
# [31] = Cmax in mouse at 14.6 mg/kg, po by LC-MS/MS analysis; assay type: ADME, organism-based; parameters: dose 14.6 mg/kg, route oral; conditions: in vivo
# Mus musculus [32] = experiment: Antiobesity activity in diet-induced obesity C57Bl6/J mouse model assessed as change in plasma insulin level at 10 mg/kg bid for 15 days measured on day 15 post 6 hrs fasting; assay type: functional
# Cavia porcellus [33] = experiment: Cardiotoxicity in guinea pig assessed as effect on QRS interval at 22.4 mg/kg; assay type: toxicity, organism-based; conditions: in vivo
# Mus musculus [34] = experiment: Antidiabetic activity in diet-induced obese C57Bl/6 mouse model assessed as change in plasma glucose AUC at 3 mg/kg, po administered 30 mins prior to glucose challenge measured up to 90 mins post dose by OGTT; assay type: functional; outline: as §1
# Mus musculus [35] = experiment: Antiobesity activity in diet-induced obesity C57Bl6/J mouse model assessed as basal glucose level in plasma at 10 mg/kg bid for 15 days measured on day 15 post 6 hrs fasting (reference value: 187 +/- 24 mg/dL); assay type: functional
# Mus musculus [36] = experiment: Antiobesity activity in diet-induced obesity C57Bl6/J mouse model assessed as basal glucose level in plasma at 30 mg/kg qd for 15 days measured on day 15 post 6 hrs fasting (reference value: 187 +/- 24 mg/dL); assay type: functional
# Sequence of 5-hydroxytryptamine receptor 2B (Homo sapiens) (P41595 whole entry): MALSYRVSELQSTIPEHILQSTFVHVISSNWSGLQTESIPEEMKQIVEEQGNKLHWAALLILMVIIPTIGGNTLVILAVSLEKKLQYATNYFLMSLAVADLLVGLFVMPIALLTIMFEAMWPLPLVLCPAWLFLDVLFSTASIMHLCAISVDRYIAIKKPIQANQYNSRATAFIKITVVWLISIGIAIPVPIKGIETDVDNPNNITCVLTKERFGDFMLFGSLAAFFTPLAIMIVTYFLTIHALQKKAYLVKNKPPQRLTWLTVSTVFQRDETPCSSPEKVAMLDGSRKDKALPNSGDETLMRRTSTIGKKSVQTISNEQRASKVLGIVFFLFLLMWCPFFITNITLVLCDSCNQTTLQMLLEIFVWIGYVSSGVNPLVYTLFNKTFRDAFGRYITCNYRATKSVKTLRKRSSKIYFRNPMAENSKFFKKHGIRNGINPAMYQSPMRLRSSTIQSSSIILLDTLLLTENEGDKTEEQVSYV
# Sequence of 5-hydroxytryptamine receptor 5A (Homo sapiens) (P47898 whole entry): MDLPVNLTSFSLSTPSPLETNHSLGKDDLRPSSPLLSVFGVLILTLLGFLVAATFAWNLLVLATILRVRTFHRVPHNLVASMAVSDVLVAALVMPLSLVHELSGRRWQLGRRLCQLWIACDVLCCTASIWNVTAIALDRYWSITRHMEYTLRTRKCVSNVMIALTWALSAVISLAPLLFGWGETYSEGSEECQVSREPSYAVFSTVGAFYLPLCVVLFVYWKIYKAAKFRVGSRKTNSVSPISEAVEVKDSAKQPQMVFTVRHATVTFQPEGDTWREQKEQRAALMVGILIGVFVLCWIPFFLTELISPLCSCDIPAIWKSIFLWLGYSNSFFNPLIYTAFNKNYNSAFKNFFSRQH
# Sequence of Cytochrome P450 2D6 (P10635 whole entry): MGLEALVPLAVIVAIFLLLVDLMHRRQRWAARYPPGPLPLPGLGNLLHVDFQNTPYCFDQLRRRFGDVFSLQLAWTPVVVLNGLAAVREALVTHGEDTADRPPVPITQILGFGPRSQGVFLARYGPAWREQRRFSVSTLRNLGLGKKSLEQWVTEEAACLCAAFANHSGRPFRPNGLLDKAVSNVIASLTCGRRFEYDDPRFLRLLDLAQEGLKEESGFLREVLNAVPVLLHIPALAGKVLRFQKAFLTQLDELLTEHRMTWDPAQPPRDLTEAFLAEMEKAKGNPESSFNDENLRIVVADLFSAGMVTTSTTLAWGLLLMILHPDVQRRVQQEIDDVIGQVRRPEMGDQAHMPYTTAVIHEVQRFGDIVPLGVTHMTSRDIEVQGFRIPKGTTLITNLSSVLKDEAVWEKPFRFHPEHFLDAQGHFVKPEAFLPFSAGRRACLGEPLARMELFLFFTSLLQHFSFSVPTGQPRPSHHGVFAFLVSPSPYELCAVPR
# Sequence of Sodium-dependent noradrenaline transporter (Homo sapiens) (P23975 whole entry): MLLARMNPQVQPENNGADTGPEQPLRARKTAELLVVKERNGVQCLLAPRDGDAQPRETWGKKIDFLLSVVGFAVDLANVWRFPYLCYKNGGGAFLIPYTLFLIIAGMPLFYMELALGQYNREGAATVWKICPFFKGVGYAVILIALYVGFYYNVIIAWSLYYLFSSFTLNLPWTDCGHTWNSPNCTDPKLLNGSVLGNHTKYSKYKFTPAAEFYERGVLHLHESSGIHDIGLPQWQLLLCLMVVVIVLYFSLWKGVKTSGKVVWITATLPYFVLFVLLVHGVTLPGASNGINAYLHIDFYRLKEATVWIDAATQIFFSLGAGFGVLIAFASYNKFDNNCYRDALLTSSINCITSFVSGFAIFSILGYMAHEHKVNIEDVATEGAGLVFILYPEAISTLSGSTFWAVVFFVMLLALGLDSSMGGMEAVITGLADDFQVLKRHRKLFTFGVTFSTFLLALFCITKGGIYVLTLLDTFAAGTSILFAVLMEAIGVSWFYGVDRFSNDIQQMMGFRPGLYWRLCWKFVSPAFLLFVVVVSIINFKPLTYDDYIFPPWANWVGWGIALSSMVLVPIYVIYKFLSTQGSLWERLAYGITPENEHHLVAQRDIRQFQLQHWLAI
# Sequence of Free fatty acid receptor 1 (Q76JU9 whole entry): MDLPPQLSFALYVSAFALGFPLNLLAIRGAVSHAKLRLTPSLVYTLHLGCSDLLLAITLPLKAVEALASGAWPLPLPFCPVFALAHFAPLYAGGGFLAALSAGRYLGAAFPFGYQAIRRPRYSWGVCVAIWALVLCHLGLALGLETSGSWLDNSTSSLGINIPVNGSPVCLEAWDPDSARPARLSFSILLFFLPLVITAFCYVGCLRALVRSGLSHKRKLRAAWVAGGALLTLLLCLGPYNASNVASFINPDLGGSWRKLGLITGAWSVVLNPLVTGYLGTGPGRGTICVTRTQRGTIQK
structure (smiles),measurement,setting,value
O=C(O)CCc1cc(F)c(OCc2c(C(F)(F)F)ccn2-c2ccc(Cl)cc2)c(F)c1,Activity,Mus musculus [1],7756 pg/mL
same,Activity,Mus musculus [2],151 mg/dL
same,Vd,[3],1.14 L/kg
same,Activity,Mus musculus [4],-9%
same,AUC,Mus musculus [5],4920 mg/dL·min
same,EC50,[6],3.52 µM
same,AUC(0-t),[7],47900 ng·h/mL
same,Activity,Mus musculus [8],163 mg/dL
same,Activity,Mus musculus [9],8%
same,clearance,[10],4.9 mL/min/kg
same,concentration,[11],8.64 µM
same,half-life,[12],4.37 h
same,Activity,Mus musculus [13],6225 pg/mL
same,half-life,[14],2.2 h
same,inhibition,Rattus norvegicus,66%
same,Vd,[15],0.42 L/kg
same,half-life,[16],3.45 h
same,Cmax,[17],8920 ng/mL
same,half-life,[18],2.58 h
same,bioavailability,[19],116%
same,half-life,[20],0.85 h
same,inhibition,[21],62%
same,Activity,Cavia porcellus [22],Non-Toxic
same,half-life,[23],1.64 h
same,inhibition,[24],58%
same,Ratio EC50,Homo sapiens,42
same,EC,Mus musculus [25],32 nM
same,inhibition,[26],51%
same,Ratio EC50,Mus musculus [27],18
same,INH,Cytochrome P450 2D6,> 10 µM
same,Activity,Cavia porcellus [28],Non-Toxic
same,Activity,Mus musculus [29],17395 pg/mL
same,Cmax,[30],105000 ng/mL
same,Cmax,[31],18700 ng/mL
same,Activity,Mus musculus [32],-1080 pg/mL
same,Activity,Cavia porcellus [33],Non-Toxic
same,Activity,Mus musculus [34],-83%
same,Activity,Mus musculus [35],203 mg/dL
same,Activity,Mus musculus [36],201 mg/dL
